These results are taken from the array DNA melting data of Ke et al. (doi:10.1101/2024.01.08.574731).

Data set [1] is described as follows: melting temperature; fluorescence melt of hairpins on a sequencing array, two-state fit, raised by 9.35 °C to match UV melts. The settings on record: sodium 0.088 M. In outline: (§1)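 Two-state fits, bootstrapped, provided melting temperature and folding enthalpy from Cy3 fluorescence normalised to pre-quench Cy3 and to control constructs. Library hairpins with annealed Cy3 and quencher oligos were imaged on a sequenced MiSeq flow cell in 50 mM Na-HEPES pH 8.0, 25 mM NaCl, at 2.5 °C intervals up to 60 °C. Four replicates were combined with inverse-variance weighting. A 9.35 °C upward shift was applied to fitted temperatures to match UV melts.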

The nature of data set [2]: folding enthalpy; higher = less favourable; fluorescence melt of hairpins on a sequencing array, two-state fit. The settings on record: sodium 0.088 M. The method in brief:
as §1

On to CGCATCGGAAACGACGCG (((.(((....))).))), for which the Tm in data set [1] is 51.6 °C. For the same sequence, the folding enthalpy in data set [2] was -41.2 kcal/mol.

In the case of GCACACCCGAAAGGGTGC (((..(((....)))))), in data set [1], the Tm was 38.6 °C. In addition, the folding enthalpy in data set [2] was -5.94 kcal/mol.

GTTCTCTCGAAAGAGAAC (((..(((....)))))): in data set [1], the Tm worked out at 51.1 °C. In addition, in data set [2], the folding enthalpy was -34.5 kcal/mol.

As to GATCGGATCTCCGATC ((((((....)))))), in data set [1], the Tm was found to be 56.7 °C. In addition, the folding enthalpy in data set [2] is -40.4 kcal/mol.

GCCGCTCGAAAGAGAGGC (((.(((....))).))): the Tm in data set [1] came to 67.1 °C. Also, the folding enthalpy in data set [2] is -40 kcal/mol.

As for GAGAACGAAAGTTCACTC ((((((....)))..))), the Tm in data set [1] is 44.3 °C. In data set [2], the folding enthalpy is -17.2 kcal/mol.

GGTATGGGAAACCACACC (((.(((....))).))): the Tm in data set [1] amounted to 38.6 °C. Also, the folding enthalpy in data set [2] is -27 kcal/mol.

Regarding GGAGTCGAAAGACGCTCC ((((((....)))..))), the Tm in data set [1] worked out at 42.3 °C. In addition, in data set [2], the folding enthalpy is -12.6 kcal/mol.

As to GTAGGTGGAAACACCTAC (((((((....))))))), in data set [1], the Tm amounted to 60.5 °C. In data set [2], the folding enthalpy was -36.7 kcal/mol.

GCCCCACGAAAGTGCGGC (((.(((....))).))): the Tm in data set [1] is 54.3 °C. Besides, the folding enthalpy in data set [2] was -29.6 kcal/mol.

As for GGTCGCGGAAACGTGGCC ((.(.((....)).).)), the Tm in data set [1] stood at 53.5 °C. Further, the folding enthalpy in data set [2] was -48.9 kcal/mol.

On to GCCCAGCGAAAGCTTTGC ((..(((....)))..)), for which the Tm in data set [1] stood at 37.6 °C. In addition, the folding enthalpy in data set [2] was -7.49 kcal/mol.

GATCTATCTATAGATC ((((((....)))))): in data set [1], the Tm is 47.4 °C. The folding enthalpy in data set [2] is -38 kcal/mol.

GATCTAGCGTTAGATC ((((((....)))))): in data set [1], the Tm came out at 39.7 °C. Further, in data set [2], the folding enthalpy is -31.1 kcal/mol.

As to GGGTAGGGAAACTTGCCC (((.(.(....).).))), the Tm in data set [1] amounted to 35.6 °C. In data set [2], the folding enthalpy is -20.4 kcal/mol.

Regarding GACACGGGAAACCGTATC ((.((((....)))).)), the Tm in data set [1] turned out to be 35.2 °C. Besides, the folding enthalpy in data set [2] is -14.5 kcal/mol.

Take GTCAGGCGAAAGCCGAC (((.(((....)))))): the Tm in data set [1] was found to be 60.6 °C. The folding enthalpy in data set [2] was -16.5 kcal/mol.

Regarding GGGATAGGAAACTATTCC ((.((((....)))).)), the Tm in data set [1] was 40.7 °C. Also, the folding enthalpy in data set [2] was -34.3 kcal/mol.

On to GACTTAGGAAACTAAGTC (((((((....))))))), for which, in data set [1], the Tm came out at 53.8 °C. Besides, the folding enthalpy in data set [2] is -37.3 kcal/mol.

For the sequence GCATTGCGAAAGCATGGC ((..(((....)))..)), the Tm in data set [1] is 45.8 °C. Besides, in data set [2], the folding enthalpy is -19.9 kcal/mol.

For the sequence GCACTCGAAAGAGGATGC ((((((....)))..))), in data set [1], the Tm was found to be 40.1 °C. Also, the folding enthalpy in data set [2] was -22.4 kcal/mol.

As to GCCACGCGAAAGCTCGGC (((..((....))..))), the Tm in data set [1] was 51.2 °C. Further, the folding enthalpy in data set [2] is -22 kcal/mol.

With GCTAACGGAAACGCTAGC ((((.((....)).)))), the Tm in data set [1] was 44.8 °C. Also, the folding enthalpy in data set [2] was -33.9 kcal/mol.

In the case of GATCGTGAAACGATC ((((((...)))))), the Tm in data set [1] worked out at 66.8 °C. For the same sequence, the folding enthalpy in data set [2] was -36.8 kcal/mol.

Take GGCTACCGAAAGGTTGCC (((.(((....))).))): in data set [1], the Tm was determined as 63 °C. In addition, in data set [2], the folding enthalpy was -35.5 kcal/mol.

As for GTACGCCCGAAAGGGTAC (((..(((....)))))), the Tm in data set [1] came to 33.2 °C. In addition, in data set [2], the folding enthalpy was -11.4 kcal/mol.

As for GATCTATCGATAGATC ((((((....)))))), the Tm in data set [1] amounted to 48 °C. In addition, in data set [2], the folding enthalpy was -44.3 kcal/mol.

In the case of GCTGCGCGAAAGCGATGC ((..(((....)))..)), the Tm in data set [1] was found to be 58 °C. Also, the folding enthalpy in data set [2] was -18.6 kcal/mol.

Consider GTCTATGGAAACATAGAC (((((((....))))))), for which the Tm in data set [1] stood at 54.9 °C. For the same sequence, in data set [2], the folding enthalpy was -42.7 kcal/mol.

On to GGTGCAGGAAACTGCGTC (..((((....))))..), for which the Tm in data set [1] stood at 35.6 °C. In addition, in data set [2], the folding enthalpy was -10.3 kcal/mol.

CGAGGACGGAAACGTTCG (((..(((....)))))): the Tm in data set [1] was found to be 43.1 °C. Moreover, the folding enthalpy in data set [2] is -19.8 kcal/mol.

As for GCATCCGAAAGGACCTGC ((((((....)))..))), the Tm in data set [1] was 30 °C. Also, the folding enthalpy in data set [2] is -12.9 kcal/mol.

As for GGCTCCGAAAGGAACGCC ((((((....)))..))), the Tm in data set [1] stood at 50.5 °C. Moreover, the folding enthalpy in data set [2] was -21 kcal/mol.

As to GCGGTAACGAAAGTTCGC (((..(((....)))))), the Tm in data set [1] was found to be 47.4 °C. In data set [2], the folding enthalpy was -26.7 kcal/mol.

As for GAGGATACGAAAGTACTC (((..(((....)))))), in data set [1], the Tm amounted to 26.8 °C. Besides, the folding enthalpy in data set [2] was -9.94 kcal/mol.

As for GGACTTGGAAACAAGTTC (.(((((....))))).), the Tm in data set [1] is 47.5 °C. Moreover, the folding enthalpy in data set [2] is -29.8 kcal/mol.

As for GTCGGAGCGAAAGCTGAC (((..(((....)))))), in data set [1], the Tm amounted to 44.3 °C. Moreover, the folding enthalpy in data set [2] was -22.1 kcal/mol.
